Source: ChEMBL document CHEMBL2429728, “Novel Macrocyclic Amidinoureas: Potent Non-Azole Antifungals Active against Wild-Type and Resistant Candida Species” (2013)
Converted amounts (≈) assume the structure as drawn.

Columns and labels:
Assay type in all cases: functional
[1] = test system: Candida tropicalis; assay: Antifungal activity against wild type Candida tropicalis after 24 hrs by visually and spectrophotometric analysis
[2] = test system: Candida albicans; assay: Antifungal activity against wild type Candida albicans ATCC 60193 after 24 hrs by visually and spectrophotometric analysis; details: ATCC 60193, 24 h
[3] = test system: Candida tropicalis; assay: Antifungal activity against Candida tropicalis ATCC 200956 after 24 hrs by visually and spectrophotometric analysis; details: ATCC 200956, 24 h
Procedure, shortened: (§1)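 Read-out is MIC90 in μg/mL, scored at 24 h both by eye and spectrophotometrically. The panel is Candida isolates that earlier reports describe as amphotericin B-resistant, with amphotericin B run alongside as the reference drug.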

[4] = test system: Candida albicans; assay: Antifungal activity against fluconazole-resistant Candida albicans DSY289 harboring ERG11 gene mutant and increase expressing of CDR1 and CDR2 genes after 24 hrs by visually and spectrophotometric analysis; details: DSY289, 24 h
Procedure, shortened: (§2)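 Endpoint is MIC90, in μg/mL, read at 24 h by both visual inspection and spectrophotometry.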

[5] = test system: Clavispora lusitaniae; assay: Antifungal activity against Candida lusitaniae ATCC 200950 after 24 hrs by visually and spectrophotometric analysis; details: ATCC 200950, 24 h; procedure, shortened: as §1
[6] = test system: Candida albicans; assay: Antifungal activity against fluconazole-resistant Candida albicans DSY751 harboring ERG11 gene mutant and increase expressing of MDR1 gene after 24 hrs by visually and spectrophotometric analysis; details: DSY751, 24 h; procedure, shortened: as §2
[7] = test system: Meyerozyma guilliermondii; assay: Antifungal activity against wild type Candida guilliermondii after 24 hrs by visually and spectrophotometric analysis
[8] = test system: Clavispora lusitaniae; assay: Antifungal activity against Candida lusitaniae ATCC 200951 after 24 hrs by visually and spectrophotometric analysis; procedure, shortened: as §1
[9] = test system: Nakaseomyces glabratus; assay: Antifungal activity against wild type Candida glabrata after 24 hrs by visually and spectrophotometric analysis
[10] = test system: Clavispora lusitaniae; assay: Antifungal activity against Candida lusitaniae ATCC 24348 after 24 hrs by visually and spectrophotometric analysis; details: ATCC 24348, 24 h; procedure, shortened: as §1
[11] = test system: Candida albicans; assay: Antifungal activity against fluconazole-resistant Candida albicans DSY775 harboring ERG11 gene mutant and increase expressing of CDR1 and CDR2 genes after 24 hrs by visually and spectrophotometric analysis; details: DSY775, 24 h; procedure, shortened: as §2
[12] = test system: Nakaseomyces glabratus; assay: Antifungal activity against fluconazole-resistant Candida glabrata DSY756 increase expressing of CgCDR1, CgCDR2, and CgSNQ2 genes after 24 hrs by visually and spectrophotometric analysis; details: DSY756, 24 h; procedure, shortened: as §2
[13] = test system: Clavispora lusitaniae; assay: Antifungal activity against Candida lusitaniae ATCC 200953 after 24 hrs by visually and spectrophotometric analysis; procedure, shortened: as §1
[14] = test system: Candida albicans; assay: Antifungal activity against fluconazole-resistant Candida albicans DSY284 harboring ERG11 gene mutant and increase expressing of CDR1 and CDR2 genes after 24 hrs by visually and spectrophotometric analysis; details: DSY284, 24 h; procedure, shortened: as §2
[15] = test system: Pichia kudriavzevii; assay: Antifungal activity against wild type Candida krusei ATCC 14243 after 24 hrs by visually and spectrophotometric analysis; details: ATCC 14243, 24 h
[16] = test system: Candida albicans; assay: Antifungal activity against Candida albicans ATCC 200955 after 24 hrs by visually and spectrophotometric analysis; details: ATCC 200955, 24 h; procedure, shortened: as §2
[17] = test system: Nakaseomyces glabratus; assay: Antifungal activity against fluconazole-resistant Candida glabrata DSY2271 increase expressing of CgCDR2 genes after 24 hrs by visually and spectrophotometric analysis; details: DSY2271, 24 h; procedure, shortened: as §2
[18] = test system: Nakaseomyces glabratus; assay: Antifungal activity against fluconazole-resistant Candida glabrata DSY754 increase expressing of CgCDR1 gene after 24 hrs by visually and spectrophotometric analysis; details: DSY754, 24 h; procedure, shortened: as §2
[19] = test system: Clavispora lusitaniae; assay: Antifungal activity against Candida lusitaniae ATCC 200952 after 24 hrs by visually and spectrophotometric analysis; procedure, shortened: as §1
[20] = test system: Candida albicans; assay: Antifungal activity against fluconazole-resistant Candida albicans DSY735 expressing high level of CDR1 and CDR2 genes after 24 hrs by visually and spectrophotometric analysis; details: DSY735, 24 h; procedure, shortened: as §2
[21] = test system: Nakaseomyces glabratus; assay: Antifungal activity against fluconazole-resistant Candida glabrata DSY2254 increase expressing of CgCDR1 and CgCDR2 genes after 24 hrs by visually and spectrophotometric analysis; details: DSY2254, 24 h; procedure, shortened: as §2
[22] = test system: Candida parapsilosis; assay: Antifungal activity against wild type Candida parapsilosis ATCC 34136 after 24 hrs by visually and spectrophotometric analysis; details: Lodderomyces parapsilosis, ATCC 34136, 24 h
[23] = test system: Nakaseomyces glabratus; assay: Antifungal activity against fluconazole-resistant Candida glabrata DSY530 increase expressing of CgCDR1 gene after 24 hrs by visually and spectrophotometric analysis; details: DSY530, 24 h; procedure, shortened: as §2
[24] = test system: Kluyveromyces marxianus; assay: Antifungal activity against wild type Candida kefyr after 24 hrs by visually and spectrophotometric analysis
[25] = test system: Candida albicans; assay: Antifungal activity against fluconazole-resistant Candida albicans DSY348 harboring ERG11 gene mutant and increase expressing of CDR1 and CDR2 genes after 24 hrs by visually and spectrophotometric analysis; details: DSY348, 24 h; procedure, shortened: as §2
[26] = test system: Candida albicans; assay: Antifungal activity against fluconazole-resistant Candida albicans DSY292 harboring ERG11 gene mutant and increase expressing of MDR1 gene after 24 hrs by visually and spectrophotometric analysis; details: DSY292, 24 h; procedure, shortened: as §2
[27] = test system: Clavispora lusitaniae; assay: Antifungal activity against Candida lusitaniae ATCC 60247 after 24 hrs by visually and spectrophotometric analysis; details: ATCC 60247, 24 h; procedure, shortened: as §1
[28] = test system: Candida albicans; assay: Antifungal activity against fluconazole-resistant Candida albicans DSY296 harboring ERG11 gene mutant and increase expressing of CDR1 and CDR2 genes after 24 hrs by visually and spectrophotometric analysis; details: DSY296, 24 h; procedure, shortened: as §2

SMILES | MIC90 [1] | MIC90 [2] | MIC90 [3] | MIC90 [4] | MIC90 [5] | MIC90 [6] | MIC90 [7] | MIC90 [8] | MIC90 [9] | MIC90 [11] | MIC90 [12] | MIC90 [14] | MIC90 [17] | MIC90 [18] | MIC90 [20] | MIC90 [21] | MIC90 [23] | MIC90 [25] | MIC90 [26] | MIC90 [28] | further results
C/C=C/CNC(=N)NCCCCCCCCN1CCCCCOC(=O)CCNC(=N)NC1=O.O=C(O)C(F)(F)F | 16 µg/mL | 16 µg/mL | 16 µg/mL | 8 µg/mL | 8 µg/mL | 16 µg/mL | 8 µg/mL | 4 µg/mL | 32 µg/mL | 16 µg/mL | 64 µg/mL | 8 µg/mL | 32 µg/mL | 32 µg/mL | 16 µg/mL | 64 µg/mL | 32 µg/mL | 8 µg/mL | 16 µg/mL | 16 µg/mL | MIC90 [10]: 8 µg/mL; MIC90 [13]: 8 µg/mL; MIC90 [15]: 32 µg/mL; MIC90 [16]: 4 µg/mL; MIC90 [19]: 4 µg/mL; MIC90 [22]: 8 µg/mL; MIC90 [24]: 16 µg/mL; MIC90 [27]: 4 µg/mL
N=C(NCCCCCCCCN1CCCCCCCCNC(=N)NC1=O)NCC1CC1.O=C(O)C(F)(F)F | 0.5 µg/mL | 1 µg/mL | 2 µg/mL | 1 µg/mL | 4 µg/mL | 2 µg/mL | 2 µg/mL | 2 µg/mL | 16 µg/mL | 2 µg/mL | 16 µg/mL | 1 µg/mL | 16 µg/mL | 16 µg/mL | 1 µg/mL | 32 µg/mL | 16 µg/mL | 2 µg/mL | 2 µg/mL | 2 µg/mL | MIC90 [10]: 2 µg/mL; MIC90 [13]: 2 µg/mL; MIC90 [15]: 4 µg/mL; MIC90 [16]: 1 µg/mL; MIC90 [19]: 1 µg/mL; MIC90 [22]: 2 µg/mL; MIC90 [24]: 4 µg/mL; MIC90 [27]: 4 µg/mL
C=CCNC(=N)NCCCCCCCCN1CCCCCCCCNC(=N)NC1=O.O=C(O)C(F)(F)F | 0.5 µg/mL | 1 µg/mL | 1 µg/mL | 1 µg/mL | 2 µg/mL | – | 2 µg/mL | 2 µg/mL | 32 µg/mL | 2 µg/mL | 16 µg/mL | 1 µg/mL | 32 µg/mL | 32 µg/mL | 1 µg/mL | 32 µg/mL | 16 µg/mL | 1 µg/mL | 2 µg/mL | 2 µg/mL | MIC90 [10]: 1 µg/mL; MIC90 [13]: 4 µg/mL; MIC90 [15]: 0.5 µg/mL; MIC90 [16]: 1 µg/mL; MIC90 [19]: 2 µg/mL; MIC90 [22]: 4 µg/mL; MIC90 [24]: 4 µg/mL; MIC90 [27]: 2 µg/mL
C/C=C/CNC(=N)NCCCCCCCCN1CCCCOC(=O)CCNC(=N)NC1=O.O=C(O)C(F)(F)F | 32 µg/mL | 32 µg/mL | 16 µg/mL | 8 µg/mL | 8 µg/mL | 16 µg/mL | 32 µg/mL | 4 µg/mL | 64 µg/mL | 16 µg/mL | 128 µg/mL | 16 µg/mL | 64 µg/mL | 64 µg/mL | 8 µg/mL | 128 µg/mL | 64 µg/mL | 8 µg/mL | 16 µg/mL | 16 µg/mL | MIC90 [10]: 4 µg/mL; MIC90 [13]: 8 µg/mL; MIC90 [15]: 64 µg/mL; MIC90 [16]: 8 µg/mL; MIC90 [19]: 4 µg/mL; MIC90 [22]: 32 µg/mL; MIC90 [24]: 32 µg/mL; MIC90 [27]: 4 µg/mL
C/C=C/CNC(=N)NCCCCCCCCN1CCCCCCCCNC(=N)NC1=O | – | – | – | – | – | – | – | – | – | – | – | – | – | – | – | – | – | – | – | – | MIC50 [1]: 1.25 µg/mL (≈ 2.87 µM); MIC50 [2]: 2.5 µg/mL (≈ 5.74 µM); MIC50 [9]: 20 µg/mL (≈ 45.9 µM); MIC50 [15]: 5 µg/mL (≈ 11.5 µM); MIC50 [22]: 5 µg/mL (≈ 11.5 µM)
C[C@@H]1[C@H](O)[C@@H](C)/C=C/C=C/C=C/C=C/C=C/C=C/C=C/[C@H](O[C@@H]2O[C@H](C)[C@@H](O)[C@H](N)[C@@H]2O)C[C@@H]2O[C@](O)(C[C@@H](O)C[C@@H](O)[C@H](O)CC[C@@H](O)C[C@@H](O)CC(=O)O[C@H]1C)C[C@H](O)[C@H]2C(=O)O [AMPHOTERICIN B] | – | – | 8 µg/mL (≈ 8.66 µM) | – | 1 µg/mL (≈ 1.08 µM) | – | – | 1 µg/mL (≈ 1.08 µM) | – | – | – | – | – | – | – | – | – | – | – | – | MIC90 [10]: 0.125 µg/mL (≈ 0.135 µM); MIC90 [13]: 1 µg/mL (≈ 1.08 µM); MIC90 [16]: 2 µg/mL (≈ 2.16 µM); MIC90 [19]: 2 µg/mL (≈ 2.16 µM); MIC90 [27]: 0.125 µg/mL (≈ 0.135 µM)
OC(Cn1cncn1)(Cn1cncn1)c1ccc(F)cc1F [FLUCONAZOLE] | 2 µg/mL (≈ 6.53 µM) | 2 µg/mL (≈ 6.53 µM) | – | 256 µg/mL (≈ 836 µM) | – | 256 µg/mL (≈ 836 µM) | 4 µg/mL (≈ 13.1 µM) | – | 16 µg/mL (≈ 52.2 µM) | 128 µg/mL (≈ 418 µM) | 128 µg/mL (≈ 418 µM) | 256 µg/mL (≈ 836 µM) | 64 µg/mL (≈ 209 µM) | 64 µg/mL (≈ 209 µM) | 64 µg/mL (≈ 209 µM) | 128 µg/mL (≈ 418 µM) | 64 µg/mL (≈ 209 µM) | 32 µg/mL (≈ 104 µM) | 64 µg/mL (≈ 209 µM) | 128 µg/mL (≈ 418 µM) | MIC90 [15]: 256 µg/mL (≈ 836 µM); MIC90 [22]: 0.5 µg/mL (≈ 1.63 µM); MIC90 [24]: 1 µg/mL (≈ 3.27 µM)
C[C@@H](c1ncncc1F)[C@](O)(Cn1cncn1)c1ccc(F)cc1F [VORICONAZOLE] | – | – | – | 8 µg/mL (≈ 22.9 µM) | – | 0.25 µg/mL (≈ 0.716 µM) | – | – | – | 8 µg/mL (≈ 22.9 µM) | 4 µg/mL (≈ 11.5 µM) | 4 µg/mL (≈ 11.5 µM) | 0.125 µg/mL (≈ 0.358 µM) | 2 µg/mL (≈ 5.73 µM) | 2 µg/mL (≈ 5.73 µM) | 2 µg/mL (≈ 5.73 µM) | 0.5 µg/mL (≈ 1.43 µM) | 0.25 µg/mL (≈ 0.716 µM) | 2 µg/mL (≈ 5.73 µM) | 8 µg/mL (≈ 22.9 µM) | –
